Reference: ChEMBL document CHEMBL1146365, “Synthesis and biological evaluation of new N-(2-hydroxy-4(or 5)-nitro/aminophenyl)benzamides and phenylacetamides as antimicrobial agents” (2007)
≈ marks a conversion by molar mass, not a printed value.

What was measured:
Bacillus subtilis [1] = assay: Antibacterial activity against Bacillus subtilis ATCC 6633 assessed after 24 hrs by serial dilution method; format: functional; settings: ATCC 6633, 24 h
Method in brief: (§1)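 Strains were subcultured twice on MHA at 37 °C overnight. Inoculum was diluted from McFarland 0.5 to 10^5 cfu/ml, giving 10^4 cfu/ml in wells. Solvent, medium and organism-only controls were included. Incubated 37 °C, humid chamber, 24 h, in triplicate. MIC = lowest concentration with no macroscopic growth.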

Escherichia coli [2] = assay: Antibacterial activity against Escherichia coli isolate assessed after 24 hrs by serial dilution method; format: functional; method in brief: as §1
Pseudomonas aeruginosa [3] = assay: Antibacterial activity against Pseudomonas aeruginosa ATCC […] assessed after 24 hrs by serial dilution method
Bacillus subtilis [4] = assay: Antibacterial activity against drug-resistant Bacillus subtilis assessed after 24 hrs by serial dilution method
Candida albicans [5] = assay: Antifungal activity against Candida albicans isolate assessed after 48 hrs by serial dilution method; format: functional
Method in brief: (§2)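 Broth microdilution per CLSI M27-A in RPMI-1640 with L-glutamine, MOPS-buffered pH 7, with 2-fold compound dilutions. Yeasts were subcultured twice on SDA at 35 °C for 24–48 h. Inoculum was diluted from McFarland 0.5 to 10^4 cfu/ml, giving 10^3 cfu/ml in wells. Incubated 35 °C, humid chamber, 48 h, in triplicate. MIC = lowest concentration with no macroscopic growth.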

Escherichia coli [6] = assay: Antibacterial activity against Escherichia coli ATCC assessed after 24 hrs by serial dilution method
Staphylococcus aureus [7] = assay: Antibacterial activity against Staphylococcus aureus ATCC 25923 assessed after 24 hrs by serial dilution method; format: functional; settings: ATCC 25923, 24 h; method in brief: as §1
Klebsiella pneumoniae [8] = assay: Antibacterial activity against Klebsiella pneumoniae isolate assessed after 24 hrs by serial dilution method; format: functional; method in brief: as §1
Candida albicans [9] = assay: Antifungal activity against Candida albicans ATCC 10231 assessed after 48 hrs by serial dilution method; format: functional; settings: ATCC 10231, 48 h; method in brief: as §2
Staphylococcus aureus [10] = assay: Antibacterial activity against drug-resistant Staphylococcus aureus assessed after 24 hrs by serial dilution method
Klebsiella pneumoniae [11] = assay: Antibacterial activity against Klebsiella pneumoniae RSHM 574 assessed after 24 hrs by serial dilution method
Pseudomonas aeruginosa [12] = assay: Antibacterial activity against Pseudomonas aeruginosa isolate assessed after 24 hrs by serial dilution method; format: functional; method in brief: as §1

Row | Compound | MIC (Bacillus subtilis [1]) | MIC (Escherichia coli [2]) | MIC (Pseudomonas aeruginosa [3]) | MIC (Bacillus subtilis [4]) | MIC (Candida albicans [5]) | MIC (Escherichia coli [6]) | MIC (Staphylococcus aureus [7]) | MIC (Klebsiella pneumoniae [8]) | MIC (Candida albicans [9]) | MIC (Staphylococcus aureus [10]) | MIC (Klebsiella pneumoniae [11]) | MIC (Pseudomonas aeruginosa [12])
1 | O=C(Cc1ccc(Cl)cc1)Nc1ccc([N+](=O)[O-])cc1O | 250 µg/mL (≈ 815 µM) | 125 µg/mL (≈ 408 µM) | 125 µg/mL (≈ 408 µM) | 31.2 µg/mL (≈ 102 µM) | 125 µg/mL (≈ 408 µM) | 125 µg/mL (≈ 408 µM) | 125 µg/mL (≈ 408 µM) | 125 µg/mL (≈ 408 µM) | 125 µg/mL (≈ 408 µM) | 125 µg/mL (≈ 408 µM) | 125 µg/mL (≈ 408 µM) | 250 µg/mL (≈ 815 µM)
2 | O=C(Nc1ccc([N+](=O)[O-])cc1O)c1ccccc1 | 31.2 µg/mL (≈ 121 µM) | 250 µg/mL (≈ 968 µM) | 125 µg/mL (≈ 484 µM) | 31.2 µg/mL (≈ 121 µM) | 125 µg/mL (≈ 484 µM) | 125 µg/mL (≈ 484 µM) | 62.5 µg/mL (≈ 242 µM) | 250 µg/mL (≈ 968 µM) | 62.5 µg/mL (≈ 242 µM) | 125 µg/mL (≈ 484 µM) | 125 µg/mL (≈ 484 µM) | 250 µg/mL (≈ 968 µM)
3 | Nc1ccc(O)c(NC(=O)c2ccc(F)cc2)c1 | 62.5 µg/mL (≈ 254 µM) | 125 µg/mL (≈ 508 µM) | 62.5 µg/mL (≈ 254 µM) | 62.5 µg/mL (≈ 254 µM) | 62.5 µg/mL (≈ 254 µM) | 125 µg/mL (≈ 508 µM) | 15.6 µg/mL (≈ 63.4 µM) | 125 µg/mL (≈ 508 µM) | 62.5 µg/mL (≈ 254 µM) | 15.6 µg/mL (≈ 63.4 µM) | 62.5 µg/mL (≈ 254 µM) | 125 µg/mL (≈ 508 µM)
4 | O=C(Nc1ccc([N+](=O)[O-])cc1O)c1ccc(F)cc1 | 3.9 µg/mL (≈ 14.1 µM) | 250 µg/mL (≈ 905 µM) | 125 µg/mL (≈ 453 µM) | 15.6 µg/mL (≈ 56.5 µM) | 250 µg/mL (≈ 905 µM) | 125 µg/mL (≈ 453 µM) | 7.8 µg/mL (≈ 28.2 µM) | 250 µg/mL (≈ 905 µM) | 250 µg/mL (≈ 905 µM) | 15.6 µg/mL (≈ 56.5 µM) | 125 µg/mL (≈ 453 µM) | 250 µg/mL (≈ 905 µM)
5 | Nc1ccc(NC(=O)Cc2ccc(Br)cc2)c(O)c1 | 125 µg/mL (≈ 389 µM) | 125 µg/mL (≈ 389 µM) | 250 µg/mL (≈ 778 µM) | 125 µg/mL (≈ 389 µM) | 250 µg/mL (≈ 778 µM) | 125 µg/mL (≈ 389 µM) | 125 µg/mL (≈ 389 µM) | 125 µg/mL (≈ 389 µM) | 125 µg/mL (≈ 389 µM) | 31.2 µg/mL (≈ 97.3 µM) | 125 µg/mL (≈ 389 µM) | 250 µg/mL (≈ 778 µM)
6 | Cc1ccc(CC(=O)Nc2ccc(N)cc2O)cc1 | 62.5 µg/mL (≈ 244 µM) | 250 µg/mL (≈ 975 µM) | 125 µg/mL (≈ 488 µM) | 62.5 µg/mL (≈ 244 µM) | 250 µg/mL (≈ 975 µM) | 125 µg/mL (≈ 488 µM) | 250 µg/mL (≈ 975 µM) | 250 µg/mL (≈ 975 µM) | 125 µg/mL (≈ 488 µM) | 62.5 µg/mL (≈ 244 µM) | 125 µg/mL (≈ 488 µM) | 250 µg/mL (≈ 975 µM)
7 | CC1(C)S[C@@H]2[C@H](NC(=O)[C@H](N)c3ccccc3)C(=O)N2[C@H]1C(=O)O.O.O.O [AMPICILLIN TRIHYDRATE] | 16 µg/mL | 500 µg/mL | 4 µg/mL | 8 µg/mL |  | > 4100 µg/mL | 64 µg/mL | 256 µg/mL |  | > 4100 µg/mL | 1020 µg/mL | 2 µg/mL
8 | C[C@@H]1[C@H](O)[C@@H](C)/C=C/C=C/C=C/C=C/C=C/C=C/C=C/[C@H](O[C@@H]2O[C@H](C)[C@@H](O)[C@H](N)[C@@H]2O)C[C@@H]2O[C@](O)(C[C@@H](O)C[C@@H](O)[C@H](O)CC[C@@H](O)C[C@@H](O)CC(=O)O[C@H]1C)C[C@H](O)[C@H]2C(=O)O [AMPHOTERICIN B] |  |  |  |  | 128 µg/mL (≈ 139 µM) |  |  |  |  |  |  | 
9 | CC1COc2c(N3CCN(C)CC3)c(F)cc3c(=O)c(C(=O)O)cn1c23 (configuration not stated) [OFLOXACIN] | > 4100 µg/mL | 32 µg/mL (≈ 88.6 µM) | 8 µg/mL (≈ 22.1 µM) | 32 µg/mL (≈ 88.6 µM) |  |  | > 4100 µg/mL | 64 µg/mL (≈ 177 µM) |  | > 4100 µg/mL | 64 µg/mL (≈ 177 µM) | 
10 | Nc1ccc(O)c(NC(=O)Cc2ccc(F)cc2)c1 | 15.6 µg/mL (≈ 59.9 µM) | 250 µg/mL (≈ 961 µM) |  |  | 125 µg/mL (≈ 480 µM) |  | 62.5 µg/mL (≈ 240 µM) | 250 µg/mL (≈ 961 µM) | 250 µg/mL (≈ 961 µM) |  |  | 250 µg/mL (≈ 961 µM)
11 | CO[C@H]1/C=C/O[C@@]2(C)Oc3c(C)c(O)c4c(O)c(c(/C=N/N5CCN(C)CC5)c(O)c4c3C2=O)NC(=O)/C(C)=C\C=C\[C@H](C)[C@H](O)[C@@H](C)[C@@H](O)[C@@H](C)[C@H](OC(C)=O)[C@@H]1C [RIFAMPIN] |  | 62.5 µg/mL (≈ 75.9 µM) | 32 µg/mL (≈ 38.9 µM) | 256 µg/mL (≈ 311 µM) |  | > 4100 µg/mL | > 4100 µg/mL | 256 µg/mL (≈ 311 µM) |  | 512 µg/mL (≈ 622 µM) | 16 µg/mL (≈ 19.4 µM) | 32 µg/mL (≈ 38.9 µM)
